Source: ChEMBL document CHEMBL1140412, “F-18 stilbenes as PET imaging agents for detecting beta-amyloid plaques in the brain” (J Med Chem, 2005)

How the values were obtained:
[1] = biological target: Amyloid-beta precursor protein (Homo sapiens, UniProt P05067); test: Inhibition constant for I-125-IMPY binding to amyloid plaques in Alzheimers disease brain homogenates; assay type: tissue-based
In short: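 Competition binding in pooled postmortem AD cortical homogenates (dissected gray/white matter, ~100 mg wet tissue/ml PBS pH 7.4; 20-50 μg per tube). [¹²⁵I]IMPY at 0.04-0.06 nM; inhibitors 10^-5-10^-10 M in PBS with 0.1% BSA. Nonspecific binding with 600 nM IMPY. Incubated 2 hr at 37°C, GF/B filtration, PBS washes, gamma counting. Ki from nonlinear regression.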

[2] = Biodistribution in ICR mouse kidney 2 hr after iv injection of [18F]-compound in 0.1% bovine serum albumin solution, n = 3; assay type: ADME, organism-based; details: in vivo
In short: (§1)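 Male ICR mice (22-25 g) under isoflurane anesthesia received 0.15 mL of 0.1% BSA solution containing 5-10 μCi [¹⁸F]tracer by tail-vein injection; n = 3 per time point. Killed by cervical dislocation, organs removed, weighed and gamma-counted. %dose/g derived from sample counts vs. diluted initial dose; blood total activity assumed as 7% of body weight. Mean ± SD.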

[3] = Biodistribution in ICR mouse skin 1 hr after iv injection of [18F]-compound in 0.1% bovine serum albumin solution, n = 3; assay type: ADME, organism-based, Zone of skin; details: in vivo; in short: as §1
[4] = Biodistribution in ICR mouse lung 2 min. after iv injection of [18F]-compound in 0.1% bovine serum albumin solution, n = 3; assay type: ADME, organism-based; details: in vivo; in short: as §1
[5] = Biodistribution in ICR mouse muscle 2 hr after iv injection of [18F]-compound in 0.1% bovine serum albumin solution, n = 3; assay type: ADME, organism-based, Muscle tissue; details: in vivo; in short: as §1
[6] = Biodistribution in ICR mouse heart 2 min. after iv injection of [18F]-compound in 0.1% bovine serum albumin solution, n = 3; assay type: ADME, organism-based; details: in vivo; in short: as §1
[7] = Biodistribution in ICR mouse liver 1 hr after iv injection of [18F]-compound in 0.1% bovine serum albumin solution, n = 3; assay type: ADME, organism-based; details: in vivo; in short: as §1
[8] = Biodistribution in ICR mouse blood 1 hr after iv injection of [18F]-compound in 0.1% bovine serum albumin solution, n = 3; assay type: ADME, organism-based; details: in vivo; in short: as §1
[9] = Biodistribution in ICR mouse heart 2 hr after iv injection of [18F]-compound in 0.1% bovine serum albumin solution, n = 3; assay type: ADME, organism-based; details: in vivo; in short: as §1
[10] = Biodistribution in ICR mouse skin 2 hr after iv injection of [18F]-compound in 0.1% bovine serum albumin solution, n = 3; assay type: ADME, organism-based, Zone of skin; details: in vivo; in short: as §1
[11] = Biodistribution in ICR mouse bone 2 hr after iv injection of [18F]-compound in 0.1% bovine serum albumin solution, n = 3; assay type: ADME, organism-based, Bone element; details: in vivo; in short: as §1
[12] = Biodistribution in ICR mouse spleen 2 min. after iv injection of [18F]-compound in 0.1% bovine serum albumin solution, n = 3; assay type: ADME, organism-based; details: in vivo; in short: as §1
[13] = Biodistribution in ICR mouse kidney 1 hr after iv injection of [18F]-compound in 0.1% bovine serum albumin solution, n = 3; assay type: ADME, organism-based; details: in vivo; in short: as §1
[14] = Biodistribution in ICR mouse muscle 30 min. after iv injection of [18F]-compound in 0.1% bovine serum albumin solution, n = 3; assay type: ADME, organism-based, Muscle tissue; details: in vivo, 0.5 h; in short: as §1
[15] = Biodistribution in ICR mouse heart 30 min. after iv injection of [18F]-compound in 0.1% bovine serum albumin solution, n = 3; assay type: ADME, organism-based; details: in vivo, 0.5 h; in short: as §1
[16] = Biodistribution in ICR mouse liver 2 hr after iv injection of [18F]-compound in 0.1% bovine serum albumin solution, n = 3; assay type: ADME, organism-based; details: in vivo; in short: as §1
[17] = Biodistribution in ICR mouse lung 1 hr after iv injection of [18F]-compound in 0.1% bovine serum albumin solution, n = 3; assay type: ADME, organism-based; details: in vivo; in short: as §1
[18] = Biodistribution in ICR mouse muscle 2 min. after iv injection of [18F]-compound in 0.1% bovine serum albumin solution, n = 3; assay type: ADME, organism-based, Muscle tissue; details: in vivo; in short: as §1
[19] = Biodistribution in ICR mouse spleen 2 hr after iv injection of [18F]-compound in 0.1% bovine serum albumin solution, n = 3; assay type: ADME, organism-based; details: in vivo; in short: as §1
[20] = Biodistribution in ICR mouse bone 30 min. after iv injection of [18F]-compound in 0.1% bovine serum albumin solution, n = 3; assay type: ADME, organism-based, Bone element; details: in vivo, 0.5 h; in short: as §1
[21] = Biodistribution in ICR mouse brain 2 min. after iv injection of [18F]-compound in 0.1% bovine serum albumin solution, n = 3; assay type: ADME, organism-based; details: in vivo; in short: as §1
[22] = Biodistribution in ICR mouse kidney 2 min. after iv injection of [18F]-compound in 0.1% bovine serum albumin solution, n = 3; assay type: ADME, organism-based; details: in vivo; in short: as §1
[23] = Biodistribution in ICR mouse skin 30 min. after iv injection of [18F]-compound in 0.1% bovine serum albumin solution, n = 3; assay type: ADME, organism-based, Zone of skin; details: in vivo, 0.5 h; in short: as §1
[24] = Biodistribution in ICR mouse spleen 30 min. after iv injection of [18F]-compound in 0.1% bovine serum albumin solution, n = 3; assay type: ADME, organism-based; details: in vivo, 0.5 h; in short: as §1
[25] = Biodistribution in ICR mouse liver 2 min. after iv injection of [18F]-compound in 0.1% bovine serum albumin solution, n = 3; assay type: ADME, organism-based; details: in vivo; in short: as §1
[26] = Biodistribution in ICR mouse kidney 30 min. after iv injection of [18F]-compound in 0.1% bovine serum albumin solution, n = 3; assay type: ADME, organism-based; details: in vivo, 0.5 h; in short: as §1
[27] = Biodistribution in ICR mouse lung 2 hr after iv injection of [18F]-compound in 0.1% bovine serum albumin solution, n = 3; assay type: ADME, organism-based; details: in vivo; in short: as §1
[28] = Biodistribution in ICR mouse heart 1 hr after iv injection of [18F]-compound in 0.1% bovine serum albumin solution, n = 3; assay type: ADME, organism-based; details: in vivo; in short: as §1
[29] = Biodistribution in ICR mouse liver 30 min. after iv injection of [18F]-compound in 0.1% bovine serum albumin solution, n = 3; assay type: ADME, organism-based; details: in vivo, 0.5 h; in short: as §1
[30] = Biodistribution in ICR mouse bone 1 hr after iv injection of [18F]-compound in 0.1% bovine serum albumin solution, n = 3; assay type: ADME, organism-based, Bone element; details: in vivo; in short: as §1
[31] = Biodistribution in ICR mouse muscle 1 hr after iv injection of [18F]-compound in 0.1% bovine serum albumin solution, n = 3; assay type: ADME, organism-based, Muscle tissue; details: in vivo; in short: as §1
[32] = Biodistribution in ICR mouse bone 2 min. after iv injection of [18F]-compound in 0.1% bovine serum albumin solution, n = 3; assay type: ADME, organism-based, Bone element; details: in vivo; in short: as §1
[33] = Biodistribution in ICR mouse spleen 1 hr after iv injection of [18F]-compound in 0.1% bovine serum albumin solution, n = 3; assay type: ADME, organism-based; details: in vivo; in short: as §1
[34] = Biodistribution in ICR mouse blood 2 hr after iv injection of [18F]-compound in 0.1% bovine serum albumin solution, n = 3; assay type: ADME, organism-based; details: in vivo; in short: as §1
[35] = Biodistribution in ICR mouse brain 2 hr after iv injection of [18F]-compound in 0.1% bovine serum albumin solution, n = 3; assay type: ADME, organism-based; details: in vivo; in short: as §1
[36] = Biodistribution in ICR mouse blood 30 min. after iv injection of [18F]-compound in 0.1% bovine serum albumin solution, n = 3; assay type: ADME, organism-based; details: in vivo, 0.5 h; in short: as §1
[37] = Biodistribution in ICR mouse brain 1 hr after iv injection of [18F]-compound in 0.1% bovine serum albumin solution, n = 3; assay type: ADME, organism-based; details: in vivo; in short: as §1
[38] = Biodistribution in ICR mouse blood 2 min. after iv injection of [18F]-compound in 0.1% bovine serum albumin solution, n = 3; assay type: ADME, organism-based; details: in vivo; in short: as §1
[39] = Biodistribution in ICR mouse lung 30 min. after iv injection of [18F]-compound in 0.1% bovine serum albumin solution, n = 3; assay type: ADME, organism-based; details: in vivo, 0.5 h; in short: as §1
[40] = Biodistribution in ICR mouse skin 2 min. after iv injection of [18F]-compound in 0.1% bovine serum albumin solution, n = 3; assay type: ADME, organism-based, Zone of skin; details: in vivo; in short: as §1
[41] = Biodistribution in ICR mouse brain 30 min. after iv injection of [18F]-compound in 0.1% bovine serum albumin solution, n = 3; assay type: ADME, organism-based; details: in vivo, 0.5 h; in short: as §1

Sequence of Amyloid-beta precursor protein (P05067 whole entry): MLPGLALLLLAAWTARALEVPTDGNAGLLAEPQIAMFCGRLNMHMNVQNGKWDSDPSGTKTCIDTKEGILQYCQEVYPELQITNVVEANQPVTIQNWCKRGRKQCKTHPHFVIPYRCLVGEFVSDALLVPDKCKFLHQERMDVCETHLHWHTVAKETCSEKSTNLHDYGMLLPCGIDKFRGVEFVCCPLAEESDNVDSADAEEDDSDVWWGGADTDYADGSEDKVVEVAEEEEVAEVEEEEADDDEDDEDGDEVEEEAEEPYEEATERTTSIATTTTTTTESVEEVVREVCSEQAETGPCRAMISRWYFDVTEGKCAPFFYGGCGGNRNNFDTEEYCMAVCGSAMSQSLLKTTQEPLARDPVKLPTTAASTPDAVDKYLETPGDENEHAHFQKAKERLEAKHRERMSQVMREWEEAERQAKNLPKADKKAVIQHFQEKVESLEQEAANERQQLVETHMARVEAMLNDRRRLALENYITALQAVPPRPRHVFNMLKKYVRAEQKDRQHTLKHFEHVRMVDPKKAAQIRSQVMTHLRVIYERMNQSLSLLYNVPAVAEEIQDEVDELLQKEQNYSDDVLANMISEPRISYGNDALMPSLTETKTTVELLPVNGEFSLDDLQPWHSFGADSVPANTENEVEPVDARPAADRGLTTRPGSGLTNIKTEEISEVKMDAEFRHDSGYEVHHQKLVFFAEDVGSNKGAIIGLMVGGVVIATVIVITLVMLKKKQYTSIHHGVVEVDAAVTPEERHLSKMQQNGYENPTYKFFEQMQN

For `CNc1ccc(/C=C/c2ccc(OCC(CO)CO)cc2)cc1`, the Ki [1] was 32.5 nM.

`Nc1ccc(/C=C/c2ccc(OCC(CO)CF)cc2)cc1` (stereo not given) gave a Ki [1] of 15 nM.

With `CN(C)c1ccc(/C=C/c2ccc(O)cc2)cc1` the Ki [1] was 1.1 nM.

Compound `CN(C)c1ccc(/C=C/c2ccc(OCC3COC(C)(C)OC3)cc2)cc1` has a Ki [1] of 59 nM.

`CNc1ccc(/C=C/c2ccc(OCC(CO)C[18F])cc2)cc1` (stereo not given) gave a Biodistribution [2] of 1.5 %Dose/g, a Biodistribution [3] of 1.22 %Dose/g and a Biodistribution [4] of 26.13 %Dose/g. For the same compound, the Biodistribution [5] was 0.41 %Dose/g, the Biodistribution [6] was 7.49 %Dose/g and the Biodistribution [7] was 14.58 %Dose/g. For the same compound, the Biodistribution [8] was 1.82 %Dose/g, the Biodistribution [9] was 0.65 %Dose/g and the Biodistribution [10] was 0.57 %Dose/g. For the same compound, the Biodistribution [11] was 7.76 %Dose/g, the Biodistribution [12] was 5.01 %Dose/g and the Biodistribution [13] was 3.06 %Dose/g. The Biodistribution [14] was 1.31 %Dose/g, the Biodistribution [15] was 2.06 %Dose/g and the Biodistribution [16] was 8.14 %Dose/g. For the same compound, the Biodistribution [17] was 7.51 %Dose/g, the Biodistribution [18] was 0.74 %Dose/g and the Biodistribution [19] was 1.22 %Dose/g. For the same compound, the Biodistribution [20] was 2.13 %Dose/g, the Biodistribution [21] was 9.75 %Dose/g and the Biodistribution [22] was 11.7 %Dose/g. It also gave a Biodistribution [23] of 1.49 %Dose/g, a Biodistribution [24] of 2.41 %Dose/g and a Biodistribution [25] of 20.61 %Dose/g. The Biodistribution [26] was 4.13 %Dose/g, the Biodistribution [27] was 4.15 %Dose/g and the Biodistribution [28] was 1.54 %Dose/g. The Biodistribution [29] was 19.6 %Dose/g, the Biodistribution [30] was 5.3 %Dose/g and the Biodistribution [31] was 0.85 %Dose/g. It also gave a Biodistribution [32] of 1.53 %Dose/g, a Biodistribution [33] of 1.37 %Dose/g and a Ki [1] of 5 nM. The Biodistribution [34] was 0.78 %Dose/g, the Biodistribution [35] was 0.31 %Dose/g and the Biodistribution [36] was 2.47 %Dose/g. The Biodistribution [37] was 0.72 %Dose/g, the Biodistribution [38] was 2.6 %Dose/g and the Biodistribution [39] was 8.9 %Dose/g. For the same compound, the Biodistribution [40] was 0.92 %Dose/g and the Biodistribution [41] was 1.7 %Dose/g.
